This passage reports MIC and inhibition results from ChEMBL document CHEMBL4765291, “Design, synthesis and biological evaluation of novel 3,4-dihydro-2(1H)-quinolinone derivatives as potential chitin synthase inhibitors and antifungal agents” (Eur J Med Chem, 2020).

One may read the MIC as the least concentration at which growth counts as inhibited. Low readings indicate a more susceptible organism, high ones a less susceptible organism. In general, inhibition refers to the share of the control response that was lost under treatment.

One test concerns Proteus vulgaris. Nature of the test: Antibacterial activity against Bacillus proteus ATCC 8427. The format is functional. A digest of the protocol:
(§1)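 Two-fold serial broth dilution in 96-well plates following National Committee standards; compounds tested at different concentrations. Medium: beef extract peptone (1% peptone, 0.3% beef extract, 0.5% NaCl). Incubation 18–24 h. MIC recorded; streptomycin and norfloxacin as control drugs; each group tested in triplicate.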

Another test has as its system Escherichia coli. The experiment in a line: Antibacterial activity against Escherichia coli JM 109.
Test [1] relates to Staphylococcus aureus. Nature of the test: Antibacterial activity against methicillin-resistant Staphylococcus aureus N. 315. The format is functional. The gist of the method: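 Two-fold serial broth dilution in 96-well plates per national clinical standard; beef extract peptone medium (1% peptone, 0.3% beef extract, 0.5% NaCl, […]). Compounds from DMSO stock diluted to test concentrations; incubation 18–24 h. MIC recorded; each group tested independently in triplicate.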

Test [2] relates to Staphylococcus aureus. The experiment in a line: Antibacterial activity against Staphylococcus aureus ATCC 25923. The format is functional. A digest of the protocol:
as §1

The subject of another test is Candida tropicalis. The experiment in a line: Inhibition of Candida tropicalis ATCC 750 chitin synthase at 300 ug/ml using UDP-GlcNAc as substrate relative to control. The note with it: dose 300.0 µg/ml. The gist of the method: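 Chitin synthase prepared from C. tropicalis ATCC 750 by low- and high-speed centrifugation. DMSO stocks (10 mg/mL) diluted in 50 mM Tris-HCl pH 7.5; test concentrations 300–9.375 µg/mL. Chitin synthesized in WGA-coated wells, bound with WGA-HRP, washed, developed with TMB/H2O2, stopped with 2 M H2SO4, OD read. Duplicate; polyoxin B positive control.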

Test [3] concerns Candida albicans. The experiment in a line: Antifungal activity against Candida albicans ATCC 76615 incubated for 48 hrs by two-fold broth dilution analysis. The format is functional. The gist of the method: (§2)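 Stock solutions in DMSO, diluted to 0.25–512 µg/mL; two-fold serial broth dilution in 96-well plates. Fungi grown on modified Sabouraud chloramphenicol agar (1% peptone, 2% glucose, […]). Incubated 48 h at 37 °C, then MIC (µg/mL) recorded. Fluconazole and polyoxin B as positive controls; each group tested in triplicate.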
Background: Dilution methods test growth across graded concentrations, often in twofold steps.

Another test deals with Aspergillus flavus. The experiment in a line: Antifungal activity against Aspergillus flavus ATCC 16870 incubated for 48 hrs by two-fold broth dilution analysis. The format is functional. The gist of the method:
as §2

Another test relates to Cryptococcus neoformans. The experiment in a line: Antifungal activity against Cryptococcus neoformans ATCC 32719 incubated for 48 hrs by two-fold broth dilution analysis. The format is functional. A digest of the protocol:
as §2

The subject of another test is Bacillus subtilis. The experiment in a line: Antibacterial activity against Bacillus subtilis ATCC 6633. The format is functional. The gist of the method: as §1
Test [4] relates to Candida albicans. The experiment in a line: Antifungal activity against Candida albicans ATCC 90023 incubated for 48 hrs by two-fold broth dilution analysis. The format is functional. The gist of the method: as §2
For a further test, the system named is Pseudomonas aeruginosa. Nature of the test: Antibacterial activity against Pseudomonas aeruginosa ATCC 9027. The format is functional. The gist of the method: as §1
Another test concerns Aspergillus fumigatus. Nature of the test: Antifungal activity against Aspergillus fumigatus GIMCC 3.19 incubated for 48 hrs by two-fold broth dilution analysis. The format is functional. A digest of the protocol: as §2

Values after ≈ are worked out from the molar mass of the structure shown.

`O=C(/C=C/C(=O)NC1Cc2ccccc2NC1=O)Nc1ccccc1` (configuration not stated): the MIC against Proteus vulgaris is 256 µg/mL (≈ 763 µM); in the test on Escherichia coli, 512 µg/mL (≈ 1530 µM); against Staphylococcus aureus [1], 256 µg/mL (≈ 763 µM); against Staphylococcus aureus [2], 256 µg/mL (≈ 763 µM); with Candida albicans [3], 4 µg/mL (≈ 11.9 µM); against Aspergillus flavus, 4 µg/mL (≈ 11.9 µM). Besides, the MIC with Cryptococcus neoformans stood at 4 µg/mL (≈ 11.9 µM); in the test on Bacillus subtilis, 256 µg/mL (≈ 763 µM); in the test with Candida albicans [4], 2 µg/mL (≈ 5.96 µM); in the test on Pseudomonas aeruginosa, 256 µg/mL (≈ 763 µM); with Aspergillus fumigatus, 4 µg/mL (≈ 11.9 µM). In the test on Candida tropicalis, this molecule had an inhibition of 35.7%.

As for `O=C(/C=C/C(=O)NC1Cc2ccccc2NC1=O)Nc1ccc(Cl)cc1` (configuration not stated), the MIC against Proteus vulgaris was 512 µg/mL (≈ 1380 µM); in the test with Escherichia coli, 256 µg/mL (≈ 692 µM); in the test on Staphylococcus aureus [1] it was 512 µg/mL (≈ 1380 µM); against Staphylococcus aureus [2] it was 128 µg/mL (≈ 346 µM); in the test with Candida albicans [3], 4 µg/mL (≈ 10.8 µM); against Aspergillus flavus it was 4 µg/mL (≈ 10.8 µM). The MIC came out at 4 µg/mL (≈ 10.8 µM) in the test on Cryptococcus neoformans; 256 µg/mL (≈ 692 µM) with Bacillus subtilis; 2 µg/mL (≈ 5.41 µM) with Candida albicans [4]; 512 µg/mL (≈ 1380 µM) in the test with Pseudomonas aeruginosa; 8 µg/mL (≈ 21.6 µM) in the test with Aspergillus fumigatus. The molecule further had an inhibition with Candida tropicalis of 50.5%.

As for `O=C(/C=C/C(=O)NC1Cc2ccccc2NC1=O)Nc1cccc2ccccc12` (configuration not stated), the MIC with Proteus vulgaris is 256 µg/mL (≈ 664 µM); in the test on Escherichia coli, 512 µg/mL (≈ 1330 µM); against Staphylococcus aureus [1] it was 256 µg/mL (≈ 664 µM); with Staphylococcus aureus [2] it was 256 µg/mL (≈ 664 µM); against Candida albicans [3], 2 µg/mL (≈ 5.19 µM); against Aspergillus flavus, 8 µg/mL (≈ 20.8 µM). For the same molecule, the MIC in the test on Cryptococcus neoformans turned out to be 4 µg/mL (≈ 10.4 µM); in the test with Bacillus subtilis it was 256 µg/mL (≈ 664 µM); against Candida albicans [4] it was 2 µg/mL (≈ 5.19 µM); in the test with Pseudomonas aeruginosa, 256 µg/mL (≈ 664 µM); in the test on Aspergillus fumigatus it was 4 µg/mL (≈ 10.4 µM). Further, in the test with Candida tropicalis, the inhibition came out at 27.8%.

As to `O=C(/C=C/C(=O)NC1Cc2ccccc2NC1=O)Nc1ccccc1F` (configuration not stated), the MIC was found to be 512 µg/mL (≈ 1450 µM) against Proteus vulgaris; 512 µg/mL (≈ 1450 µM) against Escherichia coli; 512 µg/mL (≈ 1450 µM) against Staphylococcus aureus [1]; 256 µg/mL (≈ 724 µM) in the test on Staphylococcus aureus [2]; 8 µg/mL (≈ 22.6 µM) with Candida albicans [3]; 8 µg/mL (≈ 22.6 µM) with Aspergillus flavus. The MIC in the test with Cryptococcus neoformans was determined as 16 µg/mL (≈ 45.3 µM); in the test with Bacillus subtilis, 256 µg/mL (≈ 724 µM); in the test with Candida albicans [4], 4 µg/mL (≈ 11.3 µM); against Pseudomonas aeruginosa it was 512 µg/mL (≈ 1450 µM); against Aspergillus fumigatus, 1 µg/mL (≈ 2.83 µM). The inhibition in the test with Candida tropicalis was 48.9%.

With `O=C(/C=C/C(=O)NC1Cc2ccccc2NC1=O)Nc1ccccc1Cl` (configuration not stated), the MIC with Proteus vulgaris was found to be 512 µg/mL (≈ 1380 µM); against Escherichia coli, 256 µg/mL (≈ 692 µM); against Staphylococcus aureus [1], 512 µg/mL (≈ 1380 µM); with Staphylococcus aureus [2], 128 µg/mL (≈ 346 µM); against Candida albicans [3] it was 4 µg/mL (≈ 10.8 µM); against Aspergillus flavus, 8 µg/mL (≈ 21.6 µM). Also, the MIC against Cryptococcus neoformans was 16 µg/mL (≈ 43.3 µM); in the test on Bacillus subtilis it was 512 µg/mL (≈ 1380 µM); against Candida albicans [4], 2 µg/mL (≈ 5.41 µM); in the test with Pseudomonas aeruginosa it was 256 µg/mL (≈ 692 µM); with Aspergillus fumigatus, 8 µg/mL (≈ 21.6 µM). Besides, the inhibition in the test with Candida tropicalis worked out at 46.7%.

With `CN[C@@H]1[C@H](O[C@H]2[C@H](O[C@H]3[C@H](O)[C@@H](O)[C@H](N=C(N)N)[C@@H](O)[C@@H]3N=C(N)N)O[C@@H](C)[C@]2(O)C=O)O[C@@H](CO)[C@H](O)[C@H]1O` [STREPTOMYCIN], the minimum inhibitory concentration (MIC) against Proteus vulgaris amounted to 16 µg/mL (≈ 27.5 µM); against Escherichia coli it was 32 µg/mL (≈ 55 µM); in the test with Staphylococcus aureus [1] it was 16 µg/mL (≈ 27.5 µM); against Staphylococcus aureus [2], 32 µg/mL (≈ 55 µM); with Bacillus subtilis, 8 µg/mL (≈ 13.8 µM); against Pseudomonas aeruginosa, 8 µg/mL (≈ 13.8 µM).

Regarding `OC(Cn1cncn1)(Cn1cncn1)c1ccc(F)cc1F` [FLUCONAZOLE], the MIC was determined as 1 µg/mL (≈ 3.27 µM) against Candida albicans [3]; 2 µg/mL (≈ 6.53 µM) with Aspergillus flavus; 2 µg/mL (≈ 6.53 µM) in the test with Cryptococcus neoformans; 1 µg/mL (≈ 3.27 µM) against Candida albicans [4]; 2 µg/mL (≈ 6.53 µM) against Aspergillus fumigatus.

On to `CCn1cc(C(=O)O)c(=O)c2cc(F)c(N3CCNCC3)cc21` [NORFLOXACIN], for which the MIC was determined as 2 µg/mL (≈ 6.26 µM) against Proteus vulgaris; 8 µg/mL (≈ 25.1 µM) in the test on Escherichia coli; 4 µg/mL (≈ 12.5 µM) against Staphylococcus aureus [1]; 2 µg/mL (≈ 6.26 µM) against Staphylococcus aureus [2]; 4 µg/mL (≈ 12.5 µM) with Bacillus subtilis; 8 µg/mL (≈ 25.1 µM) against Pseudomonas aeruginosa.
